{"source": "ChEMBL document CHEMBL4715918", "about": "“Syntheses and evaluation of acridone-naphthalimide derivatives for regulating oncogene PDGFR-β expression” (Bioorg Med Chem, 2021)", "key": {"MCF7 [1]": {"tested_on": "MCF7", "assay": "Induction apoptosis in human MCF7 cells assessed as late apoptotic cells at 5 uM incubated for 24 hrs by Annexin-FTTC/PI staining based flow cytometric analysis (reference value: 0%)", "assay_type": "functional"}, "MCF7 [2]": {"tested_on": "MCF7", "assay": "Antitumour activity against human MCF7 cells xenografted in nude BALB/c mouse assessed as tumour volume at 2.5 mg/kg, ip administered for 34 days (reference value: 1530 mm3)", "assay_type": "functional", "settings": "time 34 day"}, "[3]": {"assay": "Toxicity in nude BALB/c mouse xenografted with human MCF7 cells assessed as liver weight at 2.5 to 10 mg/kg, ip administered for 34 days", "assay_type": "organism-based", "settings": "in vivo, 816 h, dose 2.5-10 mg/kg, time 34 day", "in_short": "(§1)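 Nude BALB/c females bearing subcutaneous MCF-7 xenografts were dosed ip once daily for 34 days at 2.5, 5.0 or 10 mg/kg, with saline vehicle (100 µL) as control. Body weight was recorded every 2 days. After euthanasia by cervical dislocation, heart, liver, spleen and kidney were removed and weighed.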"}, "[4]": {"assay": "Toxicity in nude BALB/c mouse xenografted with human MCF7 cells assessed as lung weight at 2.5 to 10 mg/kg, ip administered for 34 days", "assay_type": "organism-based", "settings": "in vivo, 816 h, dose 2.5-10 mg/kg, time 34 day"}, "MCF7 [5]": {"tested_on": "MCF7", "assay": "Binding affinity to wild type PDGFRbeta promoter (unknown origin) in human MCF7 cells assessed as down regulation of PDGFRbeta mRNA expression at 1.25 to 20 uM after 12 hrs by RT-PCR analysis", "assay_type": "cell-based", "settings": "dose 1.25-20 µM"}, "MCF7 [6]": {"tested_on": "MCF7", "assay": "Induction apoptosis in human MCF7 cells assessed as necrotic cells at 5 uM incubated for 24 hrs by Annexin-FTTC/PI staining based flow cytometric analysis (reference value: 0.11%)", "assay_type": "functional"}, "[7]": {"assay": "Binding affinity to FAM-labeled 5'-biotin-d[TATAGCTATA-HEG-TATAGCTATA]- 3' duplex DNA (unknown origin) by microscale thermophoresis assay", "in_short": "(§2)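 Microscale thermophoresis with DNA held constant at 1 µM. Compound serially diluted 3:4 from 10 µM over 12 points. Samples run in standard glass capillaries with LED and laser power both at 20%. KD derived by fitting.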"}, "MCF7 [8]": {"tested_on": "MCF7", "assay": "Antitumour activity against human MCF7 cells xenografted in nude BALB/c mouse assessed as tumour volume at 5 mg/kg, ip administered for 34 days (reference value: 1530 mm3)", "assay_type": "functional", "settings": "time 34 day"}, "[9]": {"assay": "Toxicity in nude BALB/c mouse xenografted with human MCF7 cells assessed as heart weight at 2.5 to 10 mg/kg, ip administered for 34 days", "assay_type": "organism-based", "settings": "in vivo, 816 h, dose 2.5-10 mg/kg, time 34 day", "in_short": "as §1"}, "MCF7 [10]": {"tested_on": "MCF7", "assay": "Induction apoptosis in human MCF7 cells assessed as late apoptotic cells at 2.5 uM incubated for 24 hrs by Annexin-FTTC/PI staining based flow cytometric analysis (reference value: 0%)", "assay_type": "functional"}, "MCF7 [11]": {"tested_on": "MCF7", "assay": "Inhibition of colony formation in human MCF7 cells after 7 days by crystal staining based assay", "assay_type": "functional, cell-based", "settings": "dose 0.3125-2.5 µM, time 7.0 day", "in_short": "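MCF-7 cells were seeded at 1,000/well and grown 24 h, then exposed 7 days to 2.5, 1.25, 0.625, 0.3125 μM compound or DMSO. Colonies were fixed in methanol, stained with crystal violet and imaged.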"}, "MCF7 [12]": {"tested_on": "MCF7", "assay": "Binding affinity to wild type PDGFRbeta promoter (unknown origin) in human MCF7 cells after 48 hrs by dual luciferase reporter assay", "assay_type": "cell-based", "in_short": "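MCF-7 cells were transfected with 200 ng psiCHECK2 plasmid carrying the wild-type PDGFR-β promoter. After 4 h, compound was added at various concentrations and cells were incubated 48 h at 37 °C. Cells were washed with cold PBS and dual-luciferase signals read for 10 s. Renilla activity was normalised to firefly.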"}, "MCF7 [13]": {"tested_on": "MCF7", "assay": "Induction of cell cycle arrest in human MCF7 cells assessed as accumulation at G2/M phase after 48 hrs by propidium iodide staining based flow cytometric analysis", "assay_type": "functional", "settings": "dose 0.625-10 µM", "in_short": "(§3)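 MCF-7 cells, 2 × 10^5/well, were pre-grown 12 h, then treated with 10, 5, 2.5, 1.25, 0.625 μM compound or DMSO. Cells were fixed in 75% ethanol at −20 °C overnight. Staining was 50 μg/mL PI with RNase A, 30 min at room temperature in the dark. Flow cytometry collected 10,000 events; phase distribution was determined.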"}, "Quadruplex DNA [14]": {"target": "Quadruplex DNA", "assay": "Binding affinity to FAM-labeled 5'-biotin-d [GCTGGGAGAAGGGGGGGCGGCGGGGCAGGGAGGGTGGACGC]-3' G4-quadruplex DNA (unknown origin) by microscale thermophoresis assay", "assay_type": "nucleic-acid assay", "in_short": "as §2"}, "[15]": {"assay": "Binding affinity to 5'-FAM-GCGTCCACCCTCCCTGCCCCGCCGCCCCCCCTTCTCCCAGC-TAMRA-3' i-motif DNA (unknown origin) at pH 5.5 assessed as unfolding i-motif structure"}, "[16]": {"assay": "Toxicity in nude BALB/c mouse xenografted with human MCF7 cells assessed as reduction in body weight at 2.5 to 10 mg/kg, ip administered for 34 days", "assay_type": "organism-based", "settings": "in vivo, 816 h, dose 2.5-10 mg/kg, time 34 day", "in_short": "as §1"}, "[17]": {"assay": "Toxicity in nude BALB/c mouse xenografted with human MCF7 cells assessed as kidney weight at 2.5 to 10 mg/kg, ip administered for 34 days", "assay_type": "organism-based", "settings": "in vivo, 816 h, dose 2.5-10 mg/kg, time 34 day", "in_short": "as §1"}, "MCF7 [18]": {"tested_on": "MCF7", "assay": "Cytotoxicity against human MCF7 cells assessed as reduction in cell viability after 48 hrs by MTT assay", "assay_type": "functional, cell-based", "settings": "MCF7, 48 h", "in_short": "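MTT assay: cells seeded at 5.0 × 10³/well, grown 12 h, then exposed to graded compound concentrations for 48 h at 37 °C/5% CO2. 2.5 mg/mL MTT was added for 4 h, formazan dissolved in DMSO, and absorbance read at 570 nm. Each dose in triplicate; IC50 from percent survival versus negative control.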"}, "MCF7 [19]": {"tested_on": "MCF7", "assay": "Induction apoptosis in human MCF7 cells assessed as early apoptotic cells at 5 uM incubated for 24 hrs by Annexin-FTTC/PI staining based flow cytometric analysis (reference value: 0.28%)", "assay_type": "functional"}, "Quadruplex DNA [20]": {"target": "Quadruplex DNA", "assay": "Binding affinity to 5'-biotin-d [GCTGGGAGAAGGGGGGGCGGCGGGGCAGGGAGGGTGGACGC]-3' G4-quadruplex DNA (unknown origin) by surface plasmon resonance assay", "assay_type": "nucleic-acid assay", "in_short": "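SPR: biotinylated oligomers were captured on a neutravidin chip at ~1000 RU, with a blank reference cell. Running buffer was 20 mM MES pH 5.5, 100 mM KCl, 0.05% Tween-20 for the i-motif, or 50 mM Tris-HCl pH 7.4, 100 mM KCl for the G-quadruplex. Ligand was injected at 0–10 μM (six concentrations), with 200 s association and 300 s dissociation at 25 °C.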"}, "MCF7 [21]": {"tested_on": "MCF7", "assay": "Induction apoptosis in human MCF7 cells assessed as necrotic cells at 2.5 uM incubated for 24 hrs by Annexin-FTTC/PI staining based flow cytometric analysis (reference value: 0.11%)", "assay_type": "functional"}, "MCF7 [22]": {"tested_on": "MCF7", "assay": "Induction of cell cycle arrest in human MCF7 cells assessed as accumulation at G0/G1 phase at 0.625 to 10 uM after 48 hrs by propidium iodide staining based flow cytometric analysis (reference value: 75.7%)", "assay_type": "functional", "settings": "dose 0.625-10 µM", "in_short": "as §3"}, "MCF7 [23]": {"tested_on": "MCF7", "assay": "Induction apoptosis in human MCF7 cells assessed as necrotic cells at 1.25 uM incubated for 24 hrs by Annexin-FTTC/PI staining based flow cytometric analysis (reference value: 0.11%)", "assay_type": "functional"}, "MCF7 [24]": {"tested_on": "MCF7", "assay": "Induction apoptosis in human MCF7 cells assessed as early apoptotic cells at 1.25 uM incubated for 24 hrs by Annexin-FTTC/PI staining based flow cytometric analysis (reference value: 0.28%)", "assay_type": "functional"}, "MCF7 [25]": {"tested_on": "MCF7", "assay": "Induction of cell cycle arrest in human MCF7 cells assessed as accumulation at G2/M phase at 0.625 to 10 uM after 48 hrs by propidium iodide staining based flow cytometric analysis (reference value: 15.8%)", "assay_type": "functional", "settings": "dose 0.625-10 µM", "in_short": "as §3"}}, "data": [{"smiles": "Cc1ccc2c(c1)c(=O)c1cc(C(=O)NCCCN(C)CCCN3C(=O)c4cccc5c(N6CCN(C)CC6)ccc(c45)C3=O)ccc1n2-c1ccc(C(=O)NCCCN(C)CCCN2C(=O)c3cccc4c(N5CCN(C)CC5)ccc(c34)C2=O)cc1", "values": [{"measurement": "Activity", "setting": "MCF7 [1]", "value": 51.1, "unit": "%"}, {"measurement": "Activity", "setting": "MCF7 [2]", "value": 985.1, "unit": "mm3"}, {"measurement": "Activity", "setting": "[3]", "value": "Non-Toxic"}, {"measurement": "Activity", "setting": "[4]", "value": "Non-Toxic"}, {"measurement": "Activity", "setting": "MCF7 [5]", "value": "Dose-dependent effect"}, {"measurement": "Activity", "setting": "MCF7 [6]", "value": 2.42, "unit": "%"}, {"measurement": "Kd", "setting": "[7]", "value": 529, "unit": "µM"}, {"measurement": "Activity", "setting": "MCF7 [8]", "value": 780, "unit": "mm3"}, {"measurement": "Activity", "setting": "[9]", "value": "Non-Toxic"}, {"measurement": "Activity", "setting": "MCF7 [10]", "value": 1.96, "unit": "%"}, {"measurement": "inhibition", "setting": "MCF7 [11]", "value": "Dose-dependent effect"}, {"measurement": "Activity", "setting": "MCF7 [12]", "value": "Dose-dependent effect"}, {"measurement": "Activity", "setting": "MCF7 [13]", "value": "Dose-dependent effect"}, {"measurement": "Kd", "setting": "Quadruplex DNA [14]", "value": 6.11, "unit": "µM"}, {"measurement": "Activity", "setting": "[15]", "value": "Dose-dependent effect"}, {"measurement": "Activity", "setting": "[16]", "value": "Non-Toxic"}, {"measurement": "Activity", "setting": "[17]", "value": "Non-Toxic"}, {"measurement": "IC50", "setting": "MCF7 [18]", "value": 4.69, "unit": "µM"}, {"measurement": "Activity", "setting": "MCF7 [19]", "value": 33.5, "unit": "%"}, {"measurement": "Kd", "setting": "Quadruplex DNA [20]", "value": 3.23, "unit": "µM"}, {"measurement": "Activity", "setting": "MCF7 [21]", "value": 0.49, "unit": "%"}, {"measurement": "Activity", "setting": "MCF7 [22]", "value": 48.1, "unit": "%"}, {"measurement": "Activity", "setting": "MCF7 [23]", "value": 0.43, "unit": "%"}, {"measurement": "Activity", "setting": "MCF7 [24]", "value": 7.38, "unit": "%"}, {"measurement": "Activity", "setting": "MCF7 [25]", "value": 31.5, "unit": "%"}]}]}
